According to ChEMBL document CHEMBL5316289, “Structure-Based Rational Design of Small α-Helical Peptides with Broad-Spectrum Activity against Multidrug-Resistant Pathogens” (J Med Chem, 2023):
Activity calls are given as the source filed them. No cut-off for these calls is given here.

Tests used:
[1] = tested on: Staphylococcus aureus; test: Induction of membrane morphological changes in methicillin resistant Staphylococcus aureus ATCC BAA 1556 assessed as cellular debris formation at 4 times of MIC measured after 1 hrs by FE-SEM analysis; assay type: functional, organism-based
Summary of the method: (§1)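 Methods give 30 min; legend gives 1 h. Washed, fixed in 4% glutaraldehyde in 0.2 M Na-cacodylate for 3 h, dehydrated through graded ethanol, dried with HMDS, Au/Pd-coated (~20 nm) and imaged by SEM. Untreated cells as control.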

[2] = tested on: Staphylococcus aureus; test: Antibacterial activity against methicillin resistant Staphylococcus aureus ATCC BAA 1556 assessed as fold increase in MIC incubated for 24 hrs in presence of Na+ ions by CLSI based broth microdilution method; assay type: functional
Summary of the method: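 CLSI broth microdilution. Overnight cultures diluted in cation-adjusted Mueller Hinton broth to 10^6 CFU/mL, mixed 1:1 with 2-fold serial peptide dilutions, 24 h at 37 °C. […] MIC is the lowest concentration inhibiting growth. Three independent assays in triplicate.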

[3] = tested on: Escherichia coli; test: Induction of membrane morphological changes in Escherichia coli ATCC BAA-2452 assessed as cellular debris formation at 4 times of MIC measured after 1 hrs by FE-SEM analysis; assay type: functional, organism-based
Summary of the method: (§2)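 E. coli ATCC BAA-2452 grown to exponential phase in MHB at 37 °C with shaking, then diluted to 2 × 10^6 CFU/mL. […] Cells were PBS-washed and fixed 3 h in 4% glutaraldehyde in 0.2 M cacodylate. Then ethanol-dehydrated, HMDS-dried, Au/Pd-coated and imaged by FE-SEM. Untreated control.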

[4] = tested on: HEK293; test: Antiproliferative activity human HEK293 cells assessed as reduction in cell viability at 50 ug/ml incubated for 24 hrs by MTS assay; assay type: functional; conditions: dose 50 µg/ml
Summary of the method: (§3)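 Cells seeded at 10,000 per well 24 h before treatment. Media: MRC-5 and HEK293 in DMEM with 10% FBS; HepaRG in William's E with GlutaMAX; HEKa in Dermal Cell Basal medium plus keratinocyte growth kit. Peptide at 10–250 μg/mL in triplicate for 24 h, 37 °C, 5% CO2. MTS added for 2 h, then A490 read. Survival is blank-corrected OD as % of untreated control.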

[5] = tested on: MRC5; test: Antiproliferative activity human MRC5 cells assessed as reduction in cell viability at 250 ug/ml incubated for 24 hrs by MTS assay; assay type: functional; conditions: dose 250 µg/ml; summary of the method: as §3
[6] = tested on: Escherichia coli; test: Induction of membrane morphological changes in Escherichia coli ATCC BAA-2452 assessed as cell surface blebs formation at 4 times of MIC measured after 1 hrs by FE-SEM analysis; assay type: functional, organism-based; summary of the method: as §2
[7] = tested on: Escherichia coli; test: Bactericidal activity against […] Escherichia coli ATCC BAA 2452 assessed as inhibition of bacterial growth at 4 times of MIC incubated for 4 hrs by Time kill assay; assay type: functional
Summary of the method: (§4)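 Aliquots taken every 30 min for 4 h and plated on agar for viable colony counts. Two independent experiments in triplicate.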

[8] = tested on: Escherichia coli; test: Antibacterial activity against Escherichia coli ATCC 25922 assessed as fold increase in MIC incubated for 24 hrs in presence of Mg2+ ions by CLSI based broth microdilution method; assay type: functional
Summary of the method: (§5)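 E. coli MICs by CLSI broth microdilution in cation-adjusted Mueller Hinton broth. […] Inoculum was 10^6 CFU/mL with 2-fold serial peptide dilutions, incubated 24 h at 37 °C. MIC is the lowest concentration inhibiting growth. Three independent assays, each in triplicate.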

[9] = tested on: Escherichia coli; test: Antibacterial activity against Escherichia coli ATCC 25922 assessed as fold increase in MIC incubated for 24 hrs in presence of Na+ ions by CLSI based broth microdilution method; assay type: functional; summary of the method: as §5
[10] = tested on: Staphylococcus aureus; test: Induction of membrane morphological changes in methicillin resistant Staphylococcus aureus ATCC BAA 1556 assessed as cell surface roughening at 4 times of MIC measured after 1 hrs by FE-SEM analysis; assay type: functional, organism-based; summary of the method: as §1
[11] = tested on: Staphylococcus aureus; test: Induction of membrane morphological changes in methicillin resistant Staphylococcus aureus ATCC BAA 1556 assessed as cell surface wrinkling at 4 times of MIC measured after 1 hrs by FE-SEM analysis; assay type: functional, organism-based; summary of the method: as §1
[12] = tested on: Cell membrane; test: Disruption of cell membrane in Escherichia coli ATCC BAA-2452 assessed as increase in PI fluorescence intensity measured after 1 hrs by PI staining based flow cytometric analysis
Summary of the method: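 Mid-log E. coli ATCC BAA-2452 grown in Mueller Hinton broth, washed thrice and resuspended at 10^7 CFU/mL in 10 mM Tris pH 7.4. […] Controls: PBS (negative) and 10% Triton X-100 (positive). Triplicate; two-tailed unpaired t-test.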

[13] = tested on: Staphylococcus aureus; test: Bactericidal activity against methicillin resistant Staphylococcus aureus ATCC BAA 1556 assessed as inhibition of bacterial growth at 4 times of MIC incubated for 4 hrs by Time kill assay; assay type: functional; summary of the method: as §4
[14] = Antiproliferative activity human HEKa cells assessed as reduction in cell viability at 50 ug/ml incubated for 24 hrs by MTS assay; assay type: functional; conditions: dose 50 µg/ml; summary of the method: as §3
[15] = tested on: Cell membrane; test: Disruption of cell membrane in methicillin resistant Staphylococcus aureus ATCC BAA 1556 assessed as increase in PI fluorescence intensity at 4 times of MIC measured after 1 hrs by PI staining based flow cytometric analysis
Summary of the method: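 Mid-log cells grown in Mueller Hinton broth, washed in 10 mM Tris pH 7.4, 10^7 CFU/mL, treated at MIC and 4× MIC for 1 h. Pelleted, washed, PI-stained for 15 min at 37 °C in the dark, then counted by flow cytometry for % PI-positive cells. PBS-treated cells as negative control, 10% Triton X-100 as positive control. Run in triplicate; two-tailed unpaired t-test.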

[16] = tested on: Cell membrane; test: Disruption of cell membrane in Escherichia coli ATCC BAA-2452 assessed as cell membrane perturbation measured after 1 hrs by PI and DAPI double staining based fluorescence microscopic analysis; assay type: subcellular
Summary of the method: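 Mid-log E. coli ATCC BAA-2452 was washed three times in PBS (10 mM, pH 7.3). Cells at 10^7 CFU/mL were exposed to agent at MIC or 4× MIC for 1 h, then pelleted at 3000g and washed. Staining was PI for 15 min, then DAPI for 15 min, both at 37 °C in the dark. Untreated cells were processed alike. Imaged by fluorescence microscopy with 60× oil objective.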

[17] = Antiproliferative activity human HEKa cells assessed as reduction in cell viability at 250 ug/ml incubated for 24 hrs by MTS assay; assay type: functional; conditions: dose 250 µg/ml; summary of the method: as §3

In the case of H-KWLKKWLKWWKK-NH2, the Activity [1] is reported as “Active”, the “fold change (FC)” value [2] is reported as 2 and the Activity [3] is reported as “Active”. For the same substance, the Activity [4] was over 75%, the Activity [5] was over 60% and the Activity [6] was “Active”. For the same substance, the “inhibition (INH)” value [7] was 70%, the “fold change (FC)” value [8] was 2 and the “fold change (FC)” value [9] was 2. For the same substance, the Activity [10] was “Active”, the Activity [11] was “Active” and the Activity [12] was “Dose-Dependent Effect”. For the same substance, the “inhibition (INH)” value [13] was 100%, the Activity [14] was over 75% and the Activity [15] was 75%. The Activity [16] was “Dose-Dependent Effect”.
For H-RWLRRWLRWWRR-NH2, the “fold change (FC)” value [2] was 2, the Activity [4] was under 60% and the Activity [5] was under 30%. The Activity [17] was under 30%, the “fold change (FC)” value [8] was 2 and the “fold change (FC)” value [9] was 2. The Activity [12] was “Dose-Dependent Effect”, the “inhibition (INH)” value [13] was 100% and the Activity [14] was under 60%. For the same substance, the Activity [15] was 75% and the Activity [16] was “Dose-Dependent Effect”.
